From ChEMBL document CHEMBL2046332, “Substrate analog studies of the ω-regiospecificity of Mycobacterium tuberculosis cholesterol metabolizing cytochrome P450 enzymes CYP124A1, CYP125A1 and CYP142A1” (Bioorg Med Chem, 2012)
pKd: −log10 of the molar value. Activity calls are given as the source filed them. The calls are words filed in the database; no cut-off is given here.

Tests used:
[1] = system: Mycobacterium tuberculosis; assay: Binding affinity to Mycobacterium tuberculosis CYP142A1 assessed as type 1 binding mode at 0.05 to 0.2 uM by UV-visible spectrophotometry
How it was run: (§1)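 Spectral titration of each P450 with steroid solubilised in methyl β-cyclodextrin. Ligand-induced low-spin/high-spin shifts were followed in the Soret region and at ~650 nm to assign binding type. Absolute spectra of the P450–steroid complexes were also examined.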

[2] = system: Mycobacterium tuberculosis; assay: Activity of Mycobacterium tuberculosis CYP124A1 assessed as apparent turnover number at 50 uM incubated for 1 hr at 25 degC by GC-MS method
How it was run: (§2)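 Each P450 (250 nM) was incubated with 50 μM substrate, 5 μg catalase, 50 μg/mL ferredoxin, 0.16 U/mL ferredoxin-NADP+ reductase, and an NADPH-regenerating system (1 mM glucose-6-phosphate, 2.4 U/mL G6P dehydrogenase, 5 mM MgCl2, 800 μM NADP+). Buffer was 50 mM potassium phosphate pH 7.5, 25 °C, 1 h. Quenched with HCl, extracted into hexanes, TMS-derivatised, GC-MS. Controls lacked P450 or NADPH.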

[3] = system: Mycobacterium tuberculosis; assay: Binding affinity to Mycobacterium tuberculosis CYP124A1 assessed as type 1 binding mode at 0.05 to 0.2 uM by UV-visible spectrophotometry; how it was run: as §1
[4] = system: Mycobacterium tuberculosis; assay: Activity of Mycobacterium tuberculosis CYP142A1 assessed as relative apparent turnover number at 50 uM incubated for 1 hr at 25 degC by GC-MS method relative to cholesterol
[5] = target: T1, Steroid C26-monooxygenase (Mycobacterium tuberculosis, UniProt P9WPP1); assay: Activity of Mycobacterium tuberculosis CYP125A1 assessed as apparent turnover number at 50 uM incubated for 1 hr at 25 degC by GC-MS method; how it was run: as §2
T1 sequence (P9WPP1 whole entry): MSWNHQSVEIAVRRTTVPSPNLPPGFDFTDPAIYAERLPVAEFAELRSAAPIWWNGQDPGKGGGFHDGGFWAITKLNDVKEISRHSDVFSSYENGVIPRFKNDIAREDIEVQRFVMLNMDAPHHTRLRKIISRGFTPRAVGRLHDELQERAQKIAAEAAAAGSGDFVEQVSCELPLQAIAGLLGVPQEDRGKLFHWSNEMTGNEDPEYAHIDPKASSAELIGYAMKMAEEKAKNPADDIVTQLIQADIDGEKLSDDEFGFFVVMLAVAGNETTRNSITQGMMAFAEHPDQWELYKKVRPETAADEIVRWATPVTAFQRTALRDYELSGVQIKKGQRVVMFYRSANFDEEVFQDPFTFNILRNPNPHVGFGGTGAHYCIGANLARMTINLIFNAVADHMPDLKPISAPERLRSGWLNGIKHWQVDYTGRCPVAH

[6] = system: Mycobacterium tuberculosis; assay: Activity of Mycobacterium tuberculosis CYP142A1 assessed as apparent turnover number at 50 uM incubated for 1 hr at 25 degC by GC-MS method; how it was run: as §2
[7] = target: T1, Steroid C26-monooxygenase; assay: Activity of Mycobacterium tuberculosis CYP125A1 assessed as relative apparent turnover number at 50 uM incubated for 1 hr at 25 degC by GC-MS method relative to cholesterol
[8] = system: Mycobacterium tuberculosis; assay: Activity of Mycobacterium tuberculosis CYP124A1 assessed as relative apparent turnover number at 50 uM incubated for 1 hr at 25 degC by GC-MS method relative to cholesterol
[9] = target: T1, Steroid C26-monooxygenase; assay: Binding affinity to Mycobacterium tuberculosis CYP125A1 assessed as type 1 binding mode at 0.05 to 0.2 uM by UV-visible spectrophotometry; how it was run: as §1
[10] = target: T1, Steroid C26-monooxygenase; assay: Binding affinity to Mycobacterium tuberculosis CYP125A1 assessed as type 1a binding mode at > 0.05 to 0.2 uM by UV-visible spectrophotometry; how it was run: as §1
[11] = target: T1, Steroid C26-monooxygenase; assay: Binding affinity to Mycobacterium tuberculosis CYP125A1 by UV-visible spectrophotometry; conditions: read-out: Kd(app); how it was run: as §1
[12] = Binding affinity to Mycobacterium tuberculosis CYP124A1 by UV-visible spectrophotometry; conditions: read-out: Kd(app); how it was run: as §1
[13] = system: Mycobacterium tuberculosis; assay: Time dependent inhibition of Mycobacterium tuberculosis CYP124A1 at 50 uM incubated up to 3 hrs by HPLC
How it was run: (§3)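 P450 (5 μM) was pre-incubated with 50 μM test sterol in 50 mM potassium phosphate pH 7.5 with ferredoxin, reductase, catalase and NADPH-regenerating system. Controls received MβCD vehicle only. Aliquots taken over time were diluted twenty-fold into buffer with 50 μM cholest-4-en-3-one, spinach ferredoxin, reductase and 1 mM NADPH, run 10 min at 25 °C, and analysed by HPLC. Residual activity = % of control.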

[14] = system: Mycobacterium tuberculosis; assay: Time dependent inhibition of Mycobacterium tuberculosis CYP142A1 at 50 uM incubated up to 3 hrs by HPLC; how it was run: as §3
[15] = system: Mycobacterium tuberculosis; assay: Activity of Mycobacterium tuberculosis CYP142A1 assessed as compound oxidation at 50 uM incubated for 1 hr at 25 degC by GC-MS method; how it was run: as §2
[16] = system: Mycobacterium tuberculosis; assay: Activity of Mycobacterium tuberculosis CYP124A1 assessed as compound oxidation at 50 uM incubated for 1 hr at 25 degC by GC-MS method; how it was run: as §2

| Structure (SMILES) | Activity [1] | Kcat(app) [2] | Activity [3] | Activity [4] | Kcat(app) [5] | Kcat(app) [6] | Activity [7] | Activity [9] | Activity [15] | Activity [16] | further results |
| --- | --- | --- | --- | --- | --- | --- | --- | --- | --- | --- | --- |
| CCCCC[C@@H](C)[C@H]1CC[C@H]2[C@@H]3CC=C4C[C@@H](O)CC[C@]4(C)[C@H]3CC[C@]12C | Active | 0.0117 s⁻¹ | Active | 11.7% | 0.085 s⁻¹ | 0.0317 s⁻¹ | 18% | Active | – | – | Activity [8]: 48.6% |
| CSCCC[C@@H](C)[C@H]1CC[C@H]2[C@@H]3CC=C4C[C@@H](O)CC[C@]4(C)[C@H]3CC[C@]12C | Active | – | Active | – | – | – | – | – | – | – | Activity [10]: Active |
| C=C(C)CCC[C@@H](C)[C@H]1CC[C@H]2[C@@H]3CC=C4C[C@@H](O)CC[C@]4(C)[C@H]3CC[C@]12C | Active | 0.00667 s⁻¹ | Active | 6.7% | 0.178 s⁻¹ | 0.0183 s⁻¹ | 37% | – | – | – | Activity [10]: Active; pKd [11]: 6.60; pKd [12]: 6.82; Activity [8]: 26.2% |
| C=CCCC[C@@H](C)[C@H]1CC[C@H]2[C@@H]3CC=C4C[C@@H](O)CC[C@]4(C)[C@H]3CC[C@]12C | Active | 0.0005 s⁻¹ | Active | 6.7% | 0.0367 s⁻¹ | 0.0183 s⁻¹ | 8% | Active | – | – | inhibition [13]: inactive; inhibition [14]: inactive; Activity [8]: 1.9% |
| C[C@H](CCCBr)[C@H]1CC[C@H]2[C@@H]3CC=C4C[C@@H](O)CC[C@]4(C)[C@H]3CC[C@]12C | Active | – | Active | – | – | – | – | – | – | – | Activity [10]: Active |
| C=C(C)CCC[C@@H](C)[C@H]1CC[C@H]2[C@@H]3CCC4=CC(=O)CC[C@]4(C)[C@H]3CC[C@]12C | – | – | – | – | – | – | – | – | Active | Active | – |
| C=CCCC[C@@H](C)[C@H]1CC[C@H]2[C@@H]3CCC4=CC(=O)CC[C@]4(C)[C@H]3CC[C@]12C | – | – | – | – | – | – | – | – | Active | Active | – |
| CC(C)=CCC[C@@H](C)[C@H]1CC[C@@]2(C)C3=C(CC[C@]12C)[C@@]1(C)CCC(=O)C(C)(C)[C@@H]1CC3 | – | – | – | – | – | – | – | – | Active | Active | – |
| CC(C)=CCC[C@@H](C)[C@H]1CC[C@H]2[C@@H]3CCC4=CC(=O)CC[C@]4(C)[C@H]3CC[C@]12C | – | – | – | – | – | – | – | – | Active | Active | – |
| CC(C)CCC[C@@H](C)[C@H]1CC[C@H]2[C@@H]3CC[C@@H]4CC(=O)CC[C@]4(C)[C@H]3CC[C@]12C | – | – | – | – | – | – | – | – | Active | Active | – |
| CCCCC[C@@H](C)[C@H]1CC[C@H]2[C@@H]3CCC4=CC(=O)CC[C@]4(C)[C@H]3CC[C@]12C | – | – | – | – | – | – | – | – | Active | Active | – |
| CSCCC[C@@H](C)[C@H]1CC[C@H]2[C@@H]3CCC4=CC(=O)CC[C@]4(C)[C@H]3CC[C@]12C | – | – | – | – | – | – | – | – | Active | Active | – |
| C[C@H](CCCBr)[C@H]1CC[C@H]2[C@@H]3CCC4=CC(=O)CC[C@]4(C)[C@H]3CC[C@]12C | – | – | – | – | – | – | – | – | Active | Active | – |
| CCC(C)CCC[C@@H](C)[C@H]1CC[C@H]2[C@@H]3CC=C4C[C@@H](O)CC[C@]4(C)[C@H]3CC[C@]12C (mixture of isomers) | Active | – | Active | 58.7% | 0.317 s⁻¹ | 0.163 s⁻¹ | 68.1% | Active | – | – | – |
| CC(Cl)CCC[C@@H](C)[C@H]1CC[C@H]2[C@@H]3CC=C4C[C@@H](O)CC[C@]4(C)[C@H]3CC[C@]12C (mixture of isomers) | Active | 0.0075 s⁻¹ | Active | 53.7% | 0.122 s⁻¹ | 0.15 s⁻¹ | 26% | Active | – | – | Activity [8]: 29.8% |
| CC(Br)CCC[C@@H](C)[C@H]1CC[C@H]2[C@@H]3CC=C4C[C@@H](O)CC[C@]4(C)[C@H]3CC[C@]12C (mixture of isomers) | Active | 0.0168 s⁻¹ | Active | 107% | 0.3037 s⁻¹ | 0.299 s⁻¹ | 65.1% | Active | – | – | Activity [8]: 67.3% |
| CC(Br)CCC[C@@H](C)[C@H]1CC[C@H]2[C@@H]3CCC4=CC(=O)CC[C@]4(C)[C@H]3CC[C@]12C (mixture of isomers) | – | – | – | – | – | – | – | – | Active | Active | – |
| CC(Cl)CCC[C@@H](C)[C@H]1CC[C@H]2[C@@H]3CCC4=CC(=O)CC[C@]4(C)[C@H]3CC[C@]12C (mixture of isomers) | – | – | – | – | – | – | – | – | Active | Active | – |
| CCC(C)CCC[C@@H](C)[C@H]1CC[C@H]2[C@@H]3CCC4=CC(=O)CC[C@]4(C)[C@H]3CC[C@]12C (mixture of isomers) | – | – | – | – | – | – | – | – | Active | Active | – |
| CC(C)CCC[C@@H](C)[C@H]1CC[C@H]2[C@@H]3CCC4=CC(=O)CC[C@]4(C)[C@H]3CC[C@]12C [4-CHOLESTEN 3-ONE] | Active | – | Active | – | – | – | – | Active | Active | Active | – |
| CC(C)CCC[C@@H](C)[C@H]1CC[C@H]2[C@@H]3CC=C4C[C@@H](O)CC[C@]4(C)[C@H]3CC[C@]12C [CHOLESTEROL] | Active | 0.025 s⁻¹ | Active | – | 0.467 s⁻¹ | 0.278 s⁻¹ | – | Active | – | – | – |
| CC(C)CCC[C@@H](C)[C@H]1CC[C@H]2[C@@H]3CC[C@@H]4C[C@@H](O)CC[C@]4(C)[C@H]3CC[C@]12C [COPROSTANOL] | Active | 0.0172 s⁻¹ | Active | 43.1% | 0.2373 s⁻¹ | 0.12 s⁻¹ | 50.9% | Active | – | – | Activity [8]: 68.4% |
| CC(C)=CCC[C@@H](C)[C@H]1CC[C@H]2[C@@H]3CC=C4C[C@@H](O)CC[C@]4(C)[C@H]3CC[C@]12C [DESMOSTEROL] | Active | 0.0228 s⁻¹ | Active | 41.4% | 0.2215 s⁻¹ | 0.115 s⁻¹ | 47.5% | Active | – | – | Activity [8]: 91.2% |
| CC(C)=CCC[C@@H](C)[C@H]1CC[C@@]2(C)C3=C(CC[C@]12C)[C@@]1(C)CC[C@H](O)C(C)(C)[C@@H]1CC3 [LANOSTEROL] | Active | – | Active | 132% | 0.1728 s⁻¹ | 0.368 s⁻¹ | 37% | Active | – | – | – |
